Experimental data: ChEMBL document CHEMBL1121802, “Imine analogues of tricyclic antidepressants” (1981)

How the values were obtained:
Format in all cases: functional
Mus musculus [1] = experiment: The effect on 24-hour mortality in mice following oral administration
Mus musculus [2] = experiment: The effect on ataxia in mice following oral administration
Method in brief: (§1)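 Observed at 0.5, 2, 5 and 24 h for ataxia (abnormal gait/imprecise movement), pupil diameter (dissecting microscope, 20×, micrometer), excitement (spontaneous running/jumping) and electroshock protection (corneal electrodes at 2 and 5 h). ED50 by Thompson method.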

Mus musculus [3] = experiment: Compound was tested for antidepressant activity by determining the reversal of tetrabenazine-induced ptosis upon oral administration; 7-22
Method in brief: (§2)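 Mice given test drug orally; 30 min later challenged with tetrabenazine (methanesulfonate) 32 mg/kg ip in 0.05 M KCl pH 2.0. Scored 1 h after test drug for exploratory activity and ptosis; ptosis antagonism = lid closure <50% in both eyes exactly 2 s after placing mouse facing observer. ED50 calculated by Thompson method.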

Mus musculus [4] = experiment: Compound was tested for antidepressant activity by determining the decreased exploratory activity in mice upon oral administration; 12-32; method in brief: as §2
Mus musculus [5] = experiment: The effect on electroshock protection in mice following oral administration; method in brief: as §1
Mus musculus [6] = experiment: The effect on excitement was measured in mice following oral administration; method in brief: as §1
Mus musculus [7] = experiment: Effect on pupil dilation was measured in mice upon oral administration; method in brief: as §1
Mus musculus [8] = experiment: Compound was tested for antidepressant activity by determining the reversal of tetrabenazine-induced ptosis upon oral administration; 0.7-1.9; method in brief: as §2
Mus musculus [9] = experiment: Compound was tested for antidepressant activity by determining the decreased exploratory activity in mice upon oral administration; 6.0-12.0; method in brief: as §2
Mus musculus [10] = experiment: Antidepressant activity by determining the reversal of tetrabenazine-induced ptosis upon oral administration; method in brief: as §2
Mus musculus [11] = experiment: Compound was tested for antidepressant activity by determining the decreased exploratory activity in mice upon oral administration; 34-158; method in brief: as §2
Mus musculus [12] = experiment: Compound was tested for antidepressant activity by determining the reversal of tetrabenazine-induced ptosis upon oral administration; 6-21; method in brief: as §2
Mus musculus [13] = experiment: Compound was tested for antidepressant activity by determining the decreased exploratory activity in mice upon oral administration; 16-31; method in brief: as §2
Mus musculus [14] = experiment: The effect on 24-hour mortality was measured in mice upon ip administration
Mus musculus [15] = experiment: The effect on ataxia was measured in mice upon ip administration
Mus musculus [16] = experiment: The effect on electroshock protection was measured in mice upon ip administration
Mus musculus [17] = experiment: Antidepressant activity by determining the decreased exploratory activity in mice upon oral administration; method in brief: as §2
Mus musculus [18] = experiment: The effect on excitement was measured in mice upon ip administration
Mus musculus [19] = experiment: Compound was tested for antidepressant activity by determining the reversal of tetrabenazine-induced ptosis upon oral administration; 27-60; method in brief: as §2
Mus musculus [20] = experiment: Compound was tested for antidepressant activity by determining the reversal of tetrabenazine-induced ptosis upon oral administration; 84-110; method in brief: as §2
Mus musculus [21] = experiment: Compound was tested for antidepressant activity by determining the decreased exploratory activity in mice upon oral administration; method in brief: as §2
Mus musculus [22] = experiment: Compound was tested for antidepressant activity by determining the reversal of tetrabenazine-induced ptosis upon oral administration; 22-53; method in brief: as §2
Mus musculus [23] = experiment: Compound was tested for antidepressant activity by determining the reversal of tetrabenazine-induced ptosis upon oral administration; 3.0-12.0; method in brief: as §2
Mus musculus [24] = experiment: Compound was tested for antidepressant activity by determining the reversal of tetrabenazine-induced ptosis upon oral administration; 1.3-2.7; method in brief: as §2
Mus musculus [25] = experiment: Compound was tested for antidepressant activity by determining the decreased exploratory activity in mice upon oral administration; 4.7-17; method in brief: as §2
Mus musculus [26] = experiment: Compound was tested for antidepressant activity by determining the reversal of tetrabenazine-induced ptosis upon oral administration; 0.5-0.9; method in brief: as §2
Mus musculus [27] = experiment: Compound was tested its antidepressant activity by determining the decreased exploratory activity in mice upon oral administration; 1.1-2.1; method in brief: as §2
Mus musculus [28] = experiment: Compound was tested for its antidepressant activity by determining the decreased exploratory activity in mice upon oral administration; 8.1-15.4; method in brief: as §2
Mus musculus [29] = experiment: Compound was tested for antidepressant activity by determining the reversal of tetrabenazine-induced ptosis upon oral administration; 1.1-1.8
Mus musculus [30] = experiment: Compound was tested for antidepressant activity by determining the decreased exploratory activity in mice upon oral administration; 2.7-4.6

## CN(C)CC/N=C1\c2ccccc2CNc2ccccc21
Mus musculus [1]
  ED50: 300 mg/kg
Mus musculus [2]
  ED50: 36 mg/kg
Mus musculus [3]
  ED50: 12 mg/kg
Mus musculus [4]
  ED50: 20 mg/kg
Mus musculus [5]
  ED50: > 324 mg/kg
Mus musculus [6]
  ED50: > 324 mg/kg
Mus musculus [7]
  ED50: 36 mg/kg

## CCNCCN=C1c2ccccc2C2CC2c2ccccc21 (stereo unspecified)
Mus musculus [1]
  ED50: 200 mg/kg
Mus musculus [2]
  ED50: 36 mg/kg
Mus musculus [8]
  ED50: 1.1 mg/kg
Mus musculus [5]
  ED50: > 324 mg/kg
Mus musculus [6]
  ED50: > 324 mg/kg
Mus musculus [7]
  ED50: 36 mg/kg
Mus musculus [9]
  ED50: 8.4 mg/kg

## CN(C)CCN=c1c2ccccc2oc2ccccc12
Mus musculus [1]
  ED50: 300 mg/kg
Mus musculus [2]
  ED50: 60 mg/kg
Mus musculus [10]
  ED50: > 125 mg/kg
Mus musculus [5]
  ED50: > 324 mg/kg
Mus musculus [6]
  ED50: 60 mg/kg
Mus musculus [7]
  ED50: > 324 mg/kg
Mus musculus [11]
  ED50: 73 mg/kg

## CN(C)CC/N=C1\c2ccccc2CN(C)c2ccccc21
Mus musculus [1]
  ED50: 60 mg/kg
Mus musculus [2]
  ED50: 60 mg/kg
Mus musculus [12]
  ED50: 11 mg/kg
Mus musculus [5]
  ED50: 200 mg/kg
Mus musculus [6]
  ED50: > 324 mg/kg
Mus musculus [7]
  ED50: 60 mg/kg
Mus musculus [13]
  ED50: 22 mg/kg

## c1ccc2c(c1)CCc1ccccc1C2=NCCN1CCOCC1
Mus musculus [14]
  ED50: 300 mg/kg
Mus musculus [15]
  ED50: 200 mg/kg
Mus musculus [16]
  ED50: 300 mg/kg
Mus musculus [10]
  ED50: > 125 mg/kg
Mus musculus [17]
  ED50: > 125 mg/kg
Mus musculus [18]
  ED50: > 324 mg/kg
Mus musculus [7]
  ED50: 100 mg/kg

## CN(C)CC/N=C1\c2ccccc2CS(=O)(=O)c2ccccc21
Mus musculus [1]
  ED50: > 324 mg/kg
Mus musculus [2]
  ED50: 200 mg/kg
Mus musculus [17]
  ED50: > 125 mg/kg
Mus musculus [5]
  ED50: > 324 mg/kg
Mus musculus [6]
  ED50: 200 mg/kg
Mus musculus [7]
  ED50: 36 mg/kg
Mus musculus [19]
  ED50: 40 mg/kg

## CN(C)CCCN=c1c2ccccc2sc2ccccc12
Mus musculus [1]
  ED50: 200 mg/kg
Mus musculus [2]
  ED50: 60 mg/kg
Mus musculus [20]
  ED50: 96 mg/kg
Mus musculus [21]
  ED50: 125 mg/kg
Mus musculus [5]
  ED50: > 324 mg/kg
Mus musculus [6]
  ED50: 60 mg/kg
Mus musculus [7]
  ED50: 60 mg/kg

## c1ccc2c(c1)C(=NCCN1CCCCC1)c1ccccc1C1CC21 (stereo unspecified)
Mus musculus [1]
  ED50: 200 mg/kg
Mus musculus [2]
  ED50: 12 mg/kg
Mus musculus [22]
  ED50: 34 mg/kg
Mus musculus [17]
  ED50: > 125 mg/kg
Mus musculus [5]
  ED50: > 324 mg/kg
Mus musculus [6]
  ED50: > 324 mg/kg
Mus musculus [7]
  ED50: > 324 mg/kg

## CN(C)CC/N=C1\c2ccccc2COc2ccccc21
Mus musculus [1]
  ED50: 200 mg/kg
Mus musculus [2]
  ED50: 36 mg/kg
Mus musculus [23]
  ED50: 6 mg/kg
Mus musculus [21]
  ED50: 33 mg/kg
Mus musculus [5]
  ED50: 60 mg/kg
Mus musculus [6]
  ED50: > 324 mg/kg
Mus musculus [7]
  ED50: 20 mg/kg

## CN(C)CCN=C1c2ccccc2CCc2ccccc21
Mus musculus [1]
  ED50: 100 mg/kg
Mus musculus [2]
  ED50: 20 mg/kg
Mus musculus [24]
  ED50: 1.9 mg/kg
Mus musculus [5]
  ED50: 36 mg/kg
Mus musculus [6]
  ED50: > 324 mg/kg
Mus musculus [7]
  ED50: 20 mg/kg
Mus musculus [25]
  ED50: 9 mg/kg

## NCCN=C1c2ccccc2C2CC2c2ccccc21 (stereo unspecified)
Mus musculus [1]
  ED50: 200 mg/kg
Mus musculus [2]
  ED50: 60 mg/kg
Mus musculus [26]
  ED50: 0.7 mg/kg
Mus musculus [5]
  ED50: 100 mg/kg
Mus musculus [6]
  ED50: > 324 mg/kg
Mus musculus [7]
  ED50: 100 mg/kg
Mus musculus [27]
  ED50: 1.5 mg/kg

## CN(C)CC/N=C1\c2ccccc2CCc2ccc(Cl)cc21 (mixture of isomers)
Mus musculus [1]
  ED50: 100 mg/kg
Mus musculus [2]
  ED50: 20 mg/kg
Mus musculus [10]
  ED50: 4.9 mg/kg
Mus musculus [28]
  ED50: 11.2 mg/kg
Mus musculus [5]
  ED50: 60 mg/kg
Mus musculus [6]
  ED50: > 324 mg/kg
Mus musculus [7]
  ED50: 36 mg/kg

## CN(C)CCC=C1c2ccccc2CCc2ccccc21 [AMITRIPTYLINE]
Mus musculus [1]
  ED50: 190 mg/kg
Mus musculus [2]
  ED50: 14 mg/kg
Mus musculus [29]
  ED50: 1.4 mg/kg
Mus musculus [5]
  ED50: 43 mg/kg
Mus musculus [6]
  ED50: > 324 mg/kg
Mus musculus [7]
  ED50: 23 mg/kg
Mus musculus [30]
  ED50: 3.5 mg/kg
